From the array DNA melting data of Ke et al. (doi:10.1101/2024.01.08.574731) come the findings set out here.

Data set [1] can be described thus: melting temperature; fluorescence melt of hairpins on a sequencing array, two-state fit, raised by 9.35 °C to match UV melts. The note with it: sodium 0.088 M. In outline:
(§1)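 To match UV melts, fitted temperatures were raised by 9.35 °C. These fits were bootstrapped two-state models that gave melting temperature and folding enthalpy, combined by inverse variance over four replicates. The input was normalised Cy3 fluorescence of library hairpins with annealed Cy3 and quencher oligos on a sequenced MiSeq flow cell, imaged in 50 mM Na-HEPES pH 8.0, 25 mM NaCl in 2.5 °C steps up to 60 °C.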

Data set [2] can be described thus: folding enthalpy; higher = less favourable; fluorescence melt of hairpins on a sequencing array, two-state fit. To be noted: sodium 0.088 M. In a few lines:
as §1

GTTTCGACGAAAGTCAAC (((..(((....)))))): in data set [1], the Tm is 22.9 °C. For the same sequence, the folding enthalpy in data set [2] is -9.58 kcal/mol.

Take GTTTCGGGAAACCAAAAC ((((.((....)).)))): the Tm in data set [1] worked out at 35.1 °C. For the same sequence, in data set [2], the folding enthalpy is -19.6 kcal/mol.

For GTTTCGGGAAACCGGAAC (((.(((....))).))), the Tm in data set [1] was found to be 49.6 °C. For the same sequence, in data set [2], the folding enthalpy was -35.2 kcal/mol.

In the case of GTTTCGGGAAACTGAAGC (.(((.(....).))).), the Tm in data set [1] came out at 37.9 °C. Further, in data set [2], the folding enthalpy was -11.2 kcal/mol.

On to GTTTGACGAAAGTCGAAC (((.(((....))).))), for which, in data set [1], the Tm stood at 57.8 °C. For the same sequence, in data set [2], the folding enthalpy was -35 kcal/mol.

GTTTGAGGAAACCCAAAC (((((.(....).))))): the Tm in data set [1] was found to be 36.8 °C. The folding enthalpy in data set [2] is -30.3 kcal/mol.

In the case of GTTTGAGGAAACTCAGAC ((.((((....)))).)), the Tm in data set [1] amounted to 39 °C. For the same sequence, the folding enthalpy in data set [2] was -23.4 kcal/mol.

Take GTTTGAGGAAACTTAGAC ((.(.((....)).).)): in data set [1], the Tm stood at 32.3 °C. Further, the folding enthalpy in data set [2] was -13.5 kcal/mol.

Take GTTTGCACGAAAGTGAAC (((..(((....)))))): in data set [1], the Tm was determined as 31.2 °C. In data set [2], the folding enthalpy is -13.9 kcal/mol.

Take GTTTGCCGAAAGGCCAAC (((.(((....))).))): in data set [1], the Tm amounted to 41.5 °C. For the same sequence, the folding enthalpy in data set [2] was -20.9 kcal/mol.

On to GTTTGCGAAAGCAATAAC ((((((....)))..))), for which the Tm in data set [1] stood at 34.5 °C. Moreover, the folding enthalpy in data set [2] is -12.6 kcal/mol.

For GTTTGCGAAAGCAGAAC ((((((....))).))), the Tm in data set [1] was found to be 44.5 °C. Besides, the folding enthalpy in data set [2] was -13.7 kcal/mol.

Consider GTTTGCGAAAGCATCAAC ((((((....)))..))), for which the Tm in data set [1] turned out to be 27.2 °C. In data set [2], the folding enthalpy was -8.63 kcal/mol.

With GTTTGCGAAAGCATTAAC ((((((....)))..))), the Tm in data set [1] came to 27.3 °C. The folding enthalpy in data set [2] is -12.2 kcal/mol.

Consider GTTTGGCGAAAGCCCAAC (((.(((....))).))), for which the Tm in data set [1] was 39.1 °C. In data set [2], the folding enthalpy was -19.1 kcal/mol.

Take GTTTGGGGAAACCCAGAC ((.((((....)))).)): in data set [1], the Tm turned out to be 44.8 °C. The folding enthalpy in data set [2] was -26.4 kcal/mol.

For GTTTGGGGAAACTCAAAC (((((.(....).))))), the Tm in data set [1] is 43.9 °C. Besides, in data set [2], the folding enthalpy was -31.7 kcal/mol.

GTTTGGGGAAACTCGAAC (((.(.(....).).))): the Tm in data set [1] worked out at 30.8 °C. The folding enthalpy in data set [2] was -17.6 kcal/mol.

On to GTTTGTCGAAAGACGAAC (((.(((....))).))), for which, in data set [1], the Tm was found to be 53.1 °C. Also, the folding enthalpy in data set [2] was -39 kcal/mol.

As to GTTTGTGGAAACACAAAC (((((((....))))))), the Tm in data set [1] stood at 58.4 °C. In data set [2], the folding enthalpy was -46.4 kcal/mol.

For the sequence GTTTGTGGAAACGCAAAC (((((.(....).))))), the Tm in data set [1] is 48.4 °C. Besides, in data set [2], the folding enthalpy is -36.2 kcal/mol.

Regarding GTTTTAACGAAAGTTAAC (((..(((....)))))), the Tm in data set [1] turned out to be 27 °C. In addition, in data set [2], the folding enthalpy was -14.7 kcal/mol.

Consider GTTTTATCGAAAGATAAC (((..(((....)))))), for which the Tm in data set [1] was 29.8 °C. For the same sequence, the folding enthalpy in data set [2] is -11.4 kcal/mol.

Take GTTTTCCCGAAAGGGAAC (((..(((....)))))): the Tm in data set [1] came to 36.5 °C. The folding enthalpy in data set [2] was -10.7 kcal/mol.

In the case of GTTTTCGAAAGAAACAAC ((((((....)))..))), the Tm in data set [1] is 26.6 °C. For the same sequence, the folding enthalpy in data set [2] is -11.7 kcal/mol.

For GTTTTCGAAAGAACAAC ((((((....))).))), the Tm in data set [1] is 30.5 °C. The folding enthalpy in data set [2] was -12.2 kcal/mol.

As for GTTTTCGAAAGAATAAC ((((((....))).))), the Tm in data set [1] was determined as 31.2 °C. In addition, the folding enthalpy in data set [2] is -12.9 kcal/mol.

Turning to GTTTTCGCGAAAGCGAAC (((..(((....)))))), in data set [1], the Tm amounted to 40.1 °C. Also, in data set [2], the folding enthalpy is -8.54 kcal/mol.

Consider GTTTTCGGAAACGAAAGC (.(((((....))))).), for which the Tm in data set [1] was determined as 44.4 °C. Further, the folding enthalpy in data set [2] is -25.9 kcal/mol.

As for GTTTTGCCGAAAGGCAAC (((..(((....)))))), the Tm in data set [1] amounted to 36 °C. Moreover, in data set [2], the folding enthalpy is -8.44 kcal/mol.

For the sequence GTTTTGCGAAAGCAAAC (((.(((....)))))), the Tm in data set [1] was determined as 46.1 °C. The folding enthalpy in data set [2] is -13.8 kcal/mol.

Regarding GTTTTGGAAACAAAAC ((((((....)))))), the Tm in data set [1] came out at 49.3 °C. Moreover, the folding enthalpy in data set [2] was -31.6 kcal/mol.

Take GTTTTGGGAAACCAAAAC (((((((....))))))): the Tm in data set [1] turned out to be 57.5 °C. Moreover, in data set [2], the folding enthalpy was -43.5 kcal/mol.

GTTTTTCCGAAAGGAAAC (((..(((....)))))): in data set [1], the Tm was 35.1 °C. The folding enthalpy in data set [2] was -13.4 kcal/mol.

In the case of GTTTTTGGAAACAAGAAC (((.(((....))).))), the Tm in data set [1] is 32.7 °C. Further, in data set [2], the folding enthalpy is -19.6 kcal/mol.

Consider TAAGCGAAAGCTTA (((((....))))), for which the Tm in data set [1] turned out to be 54.5 °C. Moreover, the folding enthalpy in data set [2] is -15 kcal/mol.

As for TACTGGAAACAGTA (((((....))))), the Tm in data set [1] stood at 36.8 °C. The folding enthalpy in data set [2] was -15.8 kcal/mol.
